Laboratory results as given in ChEMBL document CHEMBL1124396, “New brain perfusion imaging agents based on 99mTc-bis(aminoethanethiol) complexes: stereoisomers and biodistribution” (J Med Chem, 1989).
Where “and” joins values, the source holds several entries; their conditions need not be identical. Equal values may be shown once.

Legend:
Rattus norvegicus [1] = experiment: Biodistribution in the skin of rat, 2 min after administration; type: ADME, organism-based, Zone of skin; conditions: in vivo
Procedure, shortened: (§1)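 Male Sprague-Dawley rats (200-300 g) under ether anesthesia were given the 99mTc complex (0.5-20 μCi in 0.2 mL saline) iv via the femoral vein. Organs were taken at 2 or 15 min. Uptake is reported as % dose/organ, found by comparing tissue radioactivity with dilutions of the injected dose.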

Rattus norvegicus [2] = experiment: Biodistribution in the heart of rat, 2 min after administration; type: ADME, organism-based; conditions: in vivo; procedure, shortened: as §1
Rattus norvegicus [3] = experiment: Biodistribution in the heart of rat, 15 min after administration; type: ADME, organism-based; conditions: in vivo, 0.25 h; procedure, shortened: as §1
Rattus norvegicus [4] = experiment: Biodistribution in the blood of rat, 15 min after administration; type: ADME, organism-based; conditions: in vivo, 0.25 h; procedure, shortened: as §1
Rattus norvegicus [5] = experiment: Biodistribution in the liver of rat, 15 min after administration; type: ADME, organism-based; conditions: in vivo, 0.25 h; procedure, shortened: as §1
Rattus norvegicus [6] = experiment: Biodistribution in the spleen of rat, 15 min after administration; type: ADME, organism-based; conditions: in vivo, 0.25 h; procedure, shortened: as §1
Rattus norvegicus [7] = experiment: Biodistribution in the kidneys of rat, 2 min after administration; type: ADME, organism-based, Kidney; conditions: in vivo; procedure, shortened: as §1
Rattus norvegicus [8] = experiment: Biodistribution in the brain of rat, 15 min after administration; type: ADME, organism-based; conditions: in vivo, 0.25 h; procedure, shortened: as §1
Rattus norvegicus [9] = experiment: Biodistribution in the brain blood of rat, 2 min after administration; type: ADME, organism-based; conditions: in vivo
Procedure, shortened: (§2)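 Rats (male Sprague-Dawley, 200-300 g) received the 99mTc complex iv (femoral vein, ether anesthesia; 0.5-20 μCi in 0.2 mL saline) and were sampled at 2 or 15 min. % dose/organ was converted to % dose/gram using mean organ weights (brain 1.65 g, blood 18 g). Brain:blood ratio was taken from these % dose/gram values.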

Rattus norvegicus [10] = experiment: Biodistribution in the brain blood of rat, 15 min after administration; type: ADME, organism-based; conditions: in vivo, 0.25 h; procedure, shortened: as §2
Rattus norvegicus [11] = experiment: Biodistribution in the lungs of rat, 15 min after administration; type: ADME, organism-based, Lung; conditions: in vivo, 0.25 h; procedure, shortened: as §1
Rattus norvegicus [12] = experiment: Biodistribution in the spleen of rat, 2 min after administration; type: ADME, organism-based; conditions: in vivo; procedure, shortened: as §1
Rattus norvegicus [13] = experiment: Biodistribution in the blood of rat, 2 min after administration; type: ADME, organism-based; conditions: in vivo; procedure, shortened: as §1
Rattus norvegicus [14] = experiment: Biodistribution in the thyroid of rat, 2 min after administration; type: ADME, organism-based, Thyroid gland; conditions: in vivo; procedure, shortened: as §1
Rattus norvegicus [15] = experiment: Biodistribution in the skin of rat, 15 min after administration; type: ADME, organism-based, Zone of skin; conditions: in vivo, 0.25 h; procedure, shortened: as §1
Rattus norvegicus [16] = experiment: Biodistribution in the muscle of rat, 2 min after administration; type: ADME, organism-based, Muscle tissue; conditions: in vivo; procedure, shortened: as §1
Rattus norvegicus [17] = experiment: Biodistribution in the lungs of rat, 2 min after administration; type: ADME, organism-based, Lung; conditions: in vivo; procedure, shortened: as §1
Rattus norvegicus [18] = experiment: Biodistribution in the stomach of rat, 2 min after administration; type: ADME, organism-based; conditions: in vivo; procedure, shortened: as §1
Rattus norvegicus [19] = experiment: Biodistribution in the muscle of rat, 15 min after administration; type: ADME, organism-based, Muscle tissue; conditions: in vivo, 0.25 h; procedure, shortened: as §1
Rattus norvegicus [20] = experiment: Biodistribution in the thyroid of rat, 15 min after administration; type: ADME, organism-based, Thyroid gland; conditions: in vivo, 0.25 h; procedure, shortened: as §1
Rattus norvegicus [21] = experiment: Biodistribution in the kidneys of rat, 15 min after administration; type: ADME, organism-based, Kidney; conditions: in vivo, 0.25 h; procedure, shortened: as §1
Rattus norvegicus [22] = experiment: Biodistribution in the stomach of rat, 15 min after administration; type: ADME, organism-based; conditions: in vivo, 0.25 h; procedure, shortened: as §1

- Biodistribution (Rattus norvegicus [1]): 9.18%
- Biodistribution (Rattus norvegicus [2]): 2.46%
- Biodistribution (Rattus norvegicus [3]): 0.43%
- Biodistribution (Rattus norvegicus [4]): 2.04%
- Biodistribution (Rattus norvegicus [5]): 18.6%
- Biodistribution (Rattus norvegicus [6]): 0.79%
- Biodistribution (Rattus norvegicus [7]): 7.8%
- Biodistribution (Rattus norvegicus [8]): 1.08%
- Biodistribution (Rattus norvegicus [9]): 5.33%
- Biodistribution (Rattus norvegicus [10]): 5.82%
- Biodistribution (Rattus norvegicus [11]): 3.38%
- Biodistribution (Rattus norvegicus [12]): 0.7%
- Biodistribution (Rattus norvegicus [13]): 5.37% and 2.46%
- Biodistribution (Rattus norvegicus [14]): 0.22%
- Biodistribution (Rattus norvegicus [15]): 15.7%
- Biodistribution (Rattus norvegicus [16]): 8.43%
- Biodistribution (Rattus norvegicus [17]): 9.18% and 2.77%
- Biodistribution (Rattus norvegicus [18]): 1.85%
- Biodistribution (Rattus norvegicus [19]): 18.1%
- Biodistribution (Rattus norvegicus [20]): 0.07%
- Biodistribution (Rattus norvegicus [21]): 2.22%
- Biodistribution (Rattus norvegicus [22]): 4.51%
Substance: (Syn-isomer) 99mTc-2,3-bis(2-thioacetamido)propanate
